Results from ChEMBL document CHEMBL1649422, “Synthesis and molecular modeling of novel tetrahydro-β-carboline derivatives with phosphodiesterase 5 inhibitory and anticancer properties” (J Med Chem, 2011).

Tests used:
MDA-MB-231 [1] = assay: Growth inhibition of human MDA-MB-231 cells at 10 uM after 72 hrs by luminescence assay; format: functional; details: MDA-MB-231, 72 h
MDA-MB-231 [2] = assay: Growth inhibition of human MDA-MB-231 cells after 72 hrs by luminescence assay; format: functional, cell-based; details: MDA-MB-231, 72 h
Summary of the method: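 MDA-MB-231 cells grown in RPMI 1640 with 5% FBS, 2 mM glutamine and antibiotics at 37 °C, 5% CO2. Cells were harvested at 70–90% confluence, used only if viability >95%, and seeded at 5000 cells/well. Dosing followed 18–24 h later, with final DMSO 0.1%. Viability was read after 72 h by CellTiter-Glo luminescence. IC50 came from eight concentrations in quadruplicate, fitted to a four-parameter logistic.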

[3] = molecular target: T1, cGMP-specific 3',5'-cyclic phosphodiesterase (Homo sapiens, UniProt O76074); assay: Inhibition of human recombinant PDE5 at 10 uM after 30 mins by fluorescence polarization assay
[4] = molecular target: T1, cGMP-specific 3',5'-cyclic phosphodiesterase; assay: Inhibition of human recombinant PDE5 after 30 mins by fluorescence polarization assay
Summary of the method: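 Recombinant human PDE5A at 12.5 units/mL was preincubated 30 min with compound or vehicle. Then 50 nM TAMRA-cGMP was added and the mix incubated 1.5 h at 30 °C. IMAP binding reagent was added for 30 min at 30 °C and fluorescence polarization read. IC50 came from a 10-concentration series in quadruplicate, fitted to a four-parameter logistic.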

| SMILES | IC50 (MDA-MB-231 [2]) [µM] | inhibition [3] [%] | IC50 [4] [nM] | inhibition at 10 µM (MDA-MB-231 [1]) [%] |
| --- | --- | --- | --- | --- |
| COC(=O)[C@@H]1Cc2c([nH]c3ccccc23)[C@@H](c2ccc(Cl)c(Cl)c2)N1 |  | 24 |  | 48 |
| CCN1CC(=O)N2[C@H](c3ccc(Cl)c(Cl)c3)c3[nH]c4ccccc4c3C[C@H]2C1=O |  | 78 | 2040 | 50 |
| CCN1C(=O)[C@H]2Cc3c([nH]c4ccccc34)[C@@H](c3ccc(Cl)c(Cl)c3)N2C1=O |  | 95 | 150 | 50 |
| COC(=O)[C@@H]1Cc2c([nH]c3ccccc23)[C@@H](c2ccc(Cl)cc2Cl)N1 |  | 82 | 570 | 28 |
| CCN1CC(=O)N2[C@@H](c3ccc(Cl)c(Cl)c3)c3[nH]c4ccccc4c3C[C@@H]2C1=O |  | 45 |  | 44 |
| CC(C)(C)N1CC(=O)N2[C@@H](c3ccc(Cl)cc3Cl)c3[nH]c4ccccc4c3C[C@H]2C1=O | 2.59 | 78 | 1350 |  |
| COC(=O)[C@@H]1Cc2c([nH]c3ccccc23)[C@@H](c2ccc(Cl)cc2Cl)N1C(=O)CCl | 1.24 | 38 |  | 98 |
| CN1CC(=O)N2[C@H](c3ccc(Cl)cc3Cl)c3[nH]c4ccccc4c3C[C@H]2C1=O |  | 95 | 50 | 23 |
| COC(=O)[C@@H]1Cc2c([nH]c3ccccc23)[C@H](c2ccc(Cl)c(Cl)c2)N1 | 6.98 | 18 |  | 62 |
| CC(C)(C)N1CC(=O)N2[C@@H](c3ccc(Cl)c(Cl)c3)c3[nH]c4ccccc4c3C[C@H]2C1=O |  | 35 |  | 58 |
| CCN1C(=O)[C@H]2Cc3c([nH]c4ccccc34)[C@H](c3ccc(Cl)cc3Cl)N2C1=O |  | 90 | 90 | 54 |
| CCN1C(=O)[C@@H]2Cc3c([nH]c4ccccc34)[C@H](c3ccc(Cl)cc3Cl)N2C1=O |  | 85 | 850 | 29 |
| COC(=O)[C@H]1Cc2c([nH]c3ccccc23)[C@H](c2ccc(Cl)c(Cl)c2)N1C(=O)CCl |  | 30 |  | 50 |
| COC(=O)[C@H]1Cc2c([nH]c3ccccc23)[C@@H](c2ccc(Cl)c(Cl)c2)N1C(=O)CCl |  | 40 |  |  |
| CC(C)(C)N1CC(=O)N2[C@@H](c3ccc(Cl)c(Cl)c3)c3[nH]c4ccccc4c3C[C@@H]2C1=O |  | 30 |  | 40 |
| COC(=O)[C@H]1Cc2c([nH]c3ccccc23)[C@@H](c2ccc(Cl)cc2Cl)N1C(=O)CCl | 0.56 | 66 | 2300 |  |
| COC(=O)[C@@H]1Cc2c([nH]c3ccccc23)[C@H](c2ccc(Cl)cc2Cl)N1C(=O)CCl |  | 99 | 380 | 55 |

| SMILES | IC50 (MDA-MB-231 [2]) [µM] | inhibition [3] [%] | IC50 [4] [nM] | inhibition at 10 µM (MDA-MB-231 [1]) [%] |
| --- | --- | --- | --- | --- |
| CCCCN1CC(=O)N2[C@H](c3ccc(Cl)cc3Cl)c3[nH]c4ccccc4c3C[C@H]2C1=O |  | 89 | 290 | 42 |
| COC(=O)[C@H]1Cc2c([nH]c3ccccc23)[C@H](c2ccc(Cl)cc2Cl)N1 | 6.73 | 40 |  | 78 |
| CC(C)(C)N1C(=O)[C@@H]2Cc3c([nH]c4ccccc34)[C@H](c3c(Cl)cccc3Cl)N2C1=O |  | 25 |  | 15 |
| CC(C)(C)N1C(=O)[C@H]2Cc3c([nH]c4ccccc34)[C@@H](c3c(Cl)cccc3Cl)N2C1=O |  | 52 |  | 38 |
| CC(C)(C)N1CC(=O)N2[C@@H](c3ccc(Cl)cc3Cl)c3[nH]c4ccccc4c3C[C@@H]2C1=O | 2.92 |  | 1260 |  |
| COC(=O)[C@H]1Cc2c([nH]c3ccccc23)[C@H](c2ccc(Cl)c(Cl)c2)N1 | 4.62 | 50 |  | 100 |
| CCN1C(=O)[C@@H]2Cc3c([nH]c4ccccc34)[C@H](c3c(Cl)cccc3Cl)N2C1=O |  | 37 |  | 52 |
| COC(=O)[C@H]1Cc2c([nH]c3ccccc23)[C@@H](c2c(Cl)cccc2Cl)N1C(=O)CCl |  | 27 |  | 15 |
| CCN1CC(=O)N2[C@H](c3ccc(Cl)cc3Cl)c3[nH]c4ccccc4c3C[C@H]2C1=O |  | 95 | 10 | 20 |
| CCN1C(=O)[C@H]2Cc3c([nH]c4ccccc34)[C@H](c3ccc(Cl)c(Cl)c3)N2C1=O |  |  | 2860 |  |
| CCCCN1CC(=O)N2[C@H](c3ccc(Cl)cc3Cl)c3[nH]c4ccccc4c3C[C@@H]2C1=O |  | 95 | 270 | 45 |
| CCN1CC(=O)N2[C@@H](c3c(Cl)cccc3Cl)c3[nH]c4ccccc4c3C[C@H]2C1=O |  | 28 |  | 24 |
| CC(C)(C)N1C(=O)[C@H]2Cc3c([nH]c4ccccc34)[C@H](c3ccc(Cl)c(Cl)c3)N2C1=O |  | 65 | 6380 | 58 |
| COC(=O)[C@@H]1Cc2c([nH]c3ccccc23)[C@H](c2ccc(Cl)c(Cl)c2)N1C(=O)CCl |  | 20 |  | 43 |
| CCN1CC(=O)N2[C@H](c3ccc(Cl)c(Cl)c3)c3[nH]c4ccccc4c3C[C@@H]2C1=O |  | 80 | 1340 | 30 |
| CCN1C(=O)[C@@H]2Cc3c([nH]c4ccccc34)[C@H](c3ccc(Cl)c(Cl)c3)N2C1=O | 4.78 |  | 8750 |  |
| COC(=O)[C@H]1Cc2c([nH]c3ccccc23)[C@H](c2ccc(Cl)cc2Cl)N1C(=O)CCl | 0.07 | 25 |  |  |

Further lines, with some results ahead:

| IC50 (MDA-MB-231 [2]) [µM] | inhibition [3] [%] | IC50 [4] [nM] | SMILES | inhibition at 10 µM (MDA-MB-231 [1]) [%] |
| --- | --- | --- | --- | --- |
| 3.25 | 82 | 1870 | CC(C)(C)N1C(=O)[C@H]2Cc3c([nH]c4ccccc34)[C@@H](c3ccc(Cl)c(Cl)c3)N2C1=O | 99 |
|  | 78 | 1610 | COC(=O)[C@H]1Cc2c([nH]c3ccccc23)[C@@H](c2ccc(Cl)c(Cl)c2)N1 | 43 |
|  | 35 |  | CC(C)(C)N1CC(=O)N2[C@H](c3ccc(Cl)c(Cl)c3)c3[nH]c4ccccc4c3C[C@@H]2C1=O | 36 |
|  | 25 |  | COC(=O)[C@H]1Cc2c([nH]c3ccccc23)[C@@H](c2c(Cl)cccc2Cl)N1 |  |
|  | 21 |  | CC(C)(C)N1CC(=O)N2[C@H](c3c(Cl)cccc3Cl)c3[nH]c4ccccc4c3C[C@@H]2C1=O | 16 |
|  | 18 |  | CCN1C(=O)[C@H]2Cc3c([nH]c4ccccc34)[C@@H](c3c(Cl)cccc3Cl)N2C1=O | 55 |
|  | 85 | 1270 | CC(C)(C)N1CC(=O)N2[C@H](c3ccc(Cl)c(Cl)c3)c3[nH]c4ccccc4c3C[C@H]2C1=O | 50 |
|  | 65 | 7200 | COC(=O)[C@H]1Cc2c([nH]c3ccccc23)[C@@H](c2ccc(Cl)cc2Cl)N1 | 29 |
|  | 40 |  | COC(=O)[C@@H]1Cc2c([nH]c3ccccc23)[C@@H](c2ccc(Cl)c(Cl)c2)N1C(=O)CCl | 55 |
|  | 67 | 3300 | CCN1CC(=O)N2[C@@H](c3ccc(Cl)c(Cl)c3)c3[nH]c4ccccc4c3C[C@H]2C1=O | 35 |
|  | 75 | 4140 | CC(C)(C)N1C(=O)[C@@H]2Cc3c([nH]c4ccccc34)[C@H](c3ccc(Cl)cc3Cl)N2C1=O | 22 |
|  | 88 | 12 | CC(C)(C)N1C(=O)[C@@H]2Cc3c([nH]c4ccccc34)[C@@H](c3ccc(Cl)c(Cl)c3)N2C1=O | 60 |
|  | 94 | 190 | CC(C)(C)N1CC(=O)N2[C@H](c3ccc(Cl)cc3Cl)c3[nH]c4ccccc4c3C[C@@H]2C1=O | 15 |
|  | 95 | 50 | CN1CC(=O)N2[C@H](c3ccc(Cl)cc3Cl)c3[nH]c4ccccc4c3C[C@@H]2C1=O | 10 |
|  | 55 |  | COC(=O)[C@@H]1Cc2c([nH]c3ccccc23)[C@H](c2ccc(Cl)cc2Cl)N1 | 50 |
|  |  | 260 | CC(C)(C)N1CC(=O)N2[C@H](c3ccc(Cl)cc3Cl)c3[nH]c4ccccc4c3C[C@H]2C1=O | 30 |
|  | 85 | 990 | CCN1CC(=O)N2[C@@H](c3ccc(Cl)cc3Cl)c3[nH]c4ccccc4c3C[C@H]2C1=O | 52 |
|  | 15 |  | COC(=O)[C@@H]1Cc2c([nH]c3ccccc23)[C@H](c2c(Cl)cccc2Cl)N1 | 52 |
|  | 67 | 730 | COC(=O)[C@@H]1Cc2c([nH]c3ccccc23)[C@H](c2c(Cl)cccc2Cl)N1C(=O)CCl | 30 |
|  | 21 |  | CC(C)(C)N1CC(=O)N2[C@@H](c3c(Cl)cccc3Cl)c3[nH]c4ccccc4c3C[C@H]2C1=O | 20 |
|  | 90 | 300 | CCN1C(=O)[C@@H]2Cc3c([nH]c4ccccc34)[C@@H](c3ccc(Cl)c(Cl)c3)N2C1=O | 18 |
|  | 40 |  | CCN1CC(=O)N2[C@H](c3c(Cl)cccc3Cl)c3[nH]c4ccccc4c3C[C@@H]2C1=O | 31 |
